Test system: not listed separately
Test: Selectivity index, ratio of IC50 for HEK293 cells to IC50 for Trypanosoma brucei brucei 427 bloodstream form
Type: toxicity, cell-based
Conditions: human, read-out: Ratio IC50
In short: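 HEK293 cells (55 µL of 72,727 cells/mL in DMEM + 10% FCS) in 384-well plates, 24 h at 37 °C/5% CO2. Drug diluted 1:21 from DMSO, final 83.34 to 0.0004 µM, 48 h. […] SI relative to T. b. brucei.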

SMILES | selectivity ratio
O=C(Nc1cccc(-c2nc3ncccc3o2)c1)c1ccoc1 | 89
O=C(Nc1cccc(-c2nc3ncccc3o2)c1)c1cscn1 | 63
O=C(Nc1cc(-c2nc3ncccc3o2)ccc1F)c1ccco1 | 13
Cc1ccoc1C(=O)Nc1ccc(Cl)c(-c2nc3ncccc3o2)c1 | > 130
O=C(Nc1ccc(Cl)c(-c2nc3ncccc3o2)c1)c1cnco1 | > 45

Test system: L6
Test: Cytotoxicity against rat L6 cells after 70 hrs by Alamar blue assay
Type: cell-based
Conditions: L6, 70 h
In short: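 4000 L-6 cells per well in RPMI 1640 with L-glutamine and 10% FBS. Eleven 3-fold dilutions from 100 to 0.002 µg/mL for 70 h; Alamar Blue 2 h, fluorescence at ex 536/em 588 nm. IC50 by linear regression from sigmoidal curves; podophyllotoxin control.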

SMILES | EC50 [µM]
COc1cc([C@@H]2c3cc4c(cc3[C@H](O)[C@H]3COC(=O)[C@H]23)OCO4)cc(OC)c1OC [PODOFILOX] | 0.017

Test system: Trypanosoma brucei brucei
Test: Antitrypanosomal activity against Trypanosoma brucei brucei 427 bloodstream form after 48 hrs by Alamar blue assay
Type: functional, organism-based
Conditions: Trypanosoma brucei, 427, 48 h
In short: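 Bloodstream parasites in 384-well plates, 24 h preincubation at 37 °C/5% CO2. DMSO dilutions diluted 1:21 in DMEM and added to give final 41.67 to 0.0004 µM; 48 h incubation. 70% Alamar Blue in HMI-9 + 10% FCS added, 2 h at 37 °C then 22 h at room temperature; read at ex 535/em 590 nm.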

SMILES | IC50 [µM]
O=C(Nc1cc(-c2nc3ncccc3o2)ccc1Cl)c1ccco1 | > 10
Cc1ccc(NC(=O)c2cnco2)cc1-c1nc2ncccc2o1 | > 10
O=C(Nc1ccc(Cl)c(-c2nc3ccccc3o2)c1)c1ccco1 | > 10
CN(C(=O)c1ccoc1)c1ccc(Cl)c(-c2nc3ncccc3o2)c1 | > 10
CN(C(=O)c1ccccc1)c1ccc(Cl)c(-c2nc3ncccc3o2)c1 | > 10
O=C(Nc1ccc(Cl)c(-c2nc3ncccc3o2)c1)c1c[nH]cn1 | > 10
O=C(Nc1ccc(Cl)c(-c2nc3ncccc3o2)c1)c1cc2ccccc2o1 | > 10
COc1ccccc1C(=O)Nc1ccc(Cl)c(-c2nc3ncccc3o2)c1 | > 10
COc1cccc(C(=O)Nc2ccc(Cl)c(-c3nc4ncccc4o3)c2)c1 | > 10
O=C(Nc1ccc(Cl)c(-c2nc3ncccc3o2)c1)c1ccncc1 | 3.4
O=C(Nc1ccc(Cl)c(-c2nc3ncccc3o2)c1)c1cccnc1 | > 10
COCC(=O)Nc1ccc(Cl)c(-c2nc3ncccc3o2)c1 | > 10
O=C(Nc1cccc(-c2nc3ncccc3o2)c1)c1ccoc1 | 0.6
O=C(Nc1cccc(-c2nc3ncccc3o2)c1)c1cscn1 | 1.3
Cc1c(NC(=O)c2ccco2)cccc1-c1nc2ncccc2o1 | > 10
O=C(Nc1cccc(-c2nc3ncccc3o2)c1F)c1ccco1 | > 10
O=C(Nc1cccc(-c2nc3ncccc3o2)c1Cl)c1ccco1 | > 10
O=C(Nc1cc(-c2nc3ncccc3o2)ccn1)c1ccco1 | > 10
O=C(Nc1cc(-c2nc3ncccc3o2)ccc1F)c1ccco1 | 6.3
O=C(Nc1cncc(-c2nc3ncccc3o2)c1)c1ccco1 | > 10
O=C(Nc1cc(F)cc(-c2nc3ncccc3o2)c1)c1ccco1 | > 10
Cc1ccoc1C(=O)Nc1ccc(Cl)c(-c2nc3ncccc3o2)c1 | 0.65
O=C(Nc1ccc(Cl)c(-c2nc3ncccc3o2)c1)c1ccno1 | 3.2
O=C(Nc1ccc(Cl)c(-c2nc3ncccc3o2)c1)c1cnco1 | 1.5
O=C(Nc1ccc(Cl)c(-c2nc3ncccc3o2)c1)c1cc[nH]n1 | > 10

Source: ChEMBL document CHEMBL2407056, “3-(Oxazolo[4,5-b]pyridin-2-yl)anilides as a novel class of potent inhibitors for the kinetoplastid Trypanosoma brucei, the causative agent for human African trypanosomiasis” (Eur J Med Chem, 2013)
